Common to all, as to type: functional, cell-based
In one assay the test system is Bel-7402. Kind of assay: Cytotoxicity against human Bel7402 cells after 3 days by MTT assay. The conditions noted are these: Bel-7402, 72 h. The method, boiled down:
(§1)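 Human tumor cells grown in RPMI-1640 with 5% fetal bovine serum. Freshly trypsinized cells seeded at 5000 cells per well in 96-well plates. Compounds added from DMSO-diluted stock. After three days of culture, attached cells stained with MTT, bound dye solubilized, absorbance read at 540 nm. IC50 taken as the concentration giving 50% growth inhibition, averaged from triplicate determinations.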
(Formazan colour is commonly taken as a measure of viable cells.)

The subject of the next assay is A2780. Kind of assay: Cytotoxicity against human A2780 cells after 3 days by MTT assay. The conditions noted are these: A2780, 72 h. The method, boiled down:
as §1

Another assay has as its system HCT-8. Kind of assay: Cytotoxicity against human HCT8 cells after 3 days by MTT assay. The following applies: HCT-8, 72 h. The method, boiled down: as §1

Usually IC50 stands for the concentration needed to halve the response being measured. The low end stands for inhibition by little substance, the high end for a need for much substance. `CC(=O)O[C@H]1C(=O)[C@@]2(C)[C@H]([C@H](OC(=O)c3ccccc3)[C@]3(O)C[C@H](OC(=O)[C@H](O)[C@@H](NC(=O)c4ccccc4)c4ccccc4)C(C)=C1C3(C)C)[C@]1(OC(C)=O)CO[C@@H]1C[C@@H]2O` [PACLITAXEL]: the figures for the IC50 in the assay with Bel-7402, in the assay with A2780 and in the assay on HCT-8 were 1.8 µM, 0.65 µM and 0.67 µM, respectively.
Taken in the same sequence, the figures for `COc1cc2c3cc1Oc1cc(ccc1O)C[C@@H]1c4c(cc(OC)c5c4Oc4ccc(cc4CO5)C[C@H]3N(C)CC2)CCN1C` [RACEMOSIDINE A] were 6.09 µM, 6.7 µM and 2.8 µM.
The corresponding values for `COc1cc2c3cc1Oc1cc(ccc1O)C[C@H]1c4c(cc(OC)c(OC)c4Oc4ccc(cc4)C[C@H]3N(C)CC2)CCN1C` [RACEMOSIDINE B] are 4.62 µM, greater than 10 µM and 9.72 µM.
Taken in the same sequence, the figures for `COc1ccc2cc1Oc1cc3c(cc1OC)CCN(C)[C@@H]3Cc1ccc(cc1)Oc1c(OC)c(O)cc3c1[C@H](C2)N(C)CC3` [RACEMOSIDINE C] were 7.53 µM, greater than 10 µM and 6.04 µM.
For `COc1cc2c3cc1Oc1c(O)c(OC)cc4ccnc(c14)Cc1ccc(cc1)Oc1cc(ccc1O)C[C@H]3N(C)CC2` [RACEMOSININE B], the IC50 in the assay on Bel-7402, in the assay on A2780 and in the assay on HCT-8 was greater than 10 µM throughout.
With `COc1cc2c3cc1Oc1c(O)c(OC)cc4ccnc(c14)Cc1ccc(cc1)Oc1cc(ccc1O)C[C@H]3[N+](C)([O-])CC2` (stereo partly drawn) [RACEMOSININE C], the IC50 with Bel-7402, with A2780 and in the assay on HCT-8 was greater than 10 µM in each case.

(Values after ChEMBL document CHEMBL1177753, “Cytotoxic bisbenzylisoquinoline alkaloids from the roots of Cyclea racemosa” (J Nat Prod, 2010).)
